Data as given in ChEMBL document CHEMBL1156207, “Synthesis of mono-carbonyl analogues of curcumin and their effects on inhibition of cytokine release in LPS-stimulated RAW 264.7 macrophages” (Bioorg Med Chem, 2010).
Calls of active or inactive are those of the source. No cut-off for these calls is given here.

Assays:
RAW264.7 [1] = assay: Antiinflammatory activity against LPS-stimulated mouse RAW264.7 cells assessed as inhibition of TNFalpha accumulation at 10 uM pretreated for 2 hrs before LPS challenge after 22 hrs by ELISA relative to control; assay type: functional
Outline: (§1)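 RAW 264.7 cells plated at 4.0 × 10⁵/plate at 37 °C, 5% CO₂, pretreated 2 h with compound or vehicle, then LPS added for 22 h. Secreted cytokine in media measured by ELISA and normalized to total protein of lysed cell pellets from parallel plates. Expressed as percent of LPS control; mean with SE from 3–5 independent experiments.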

RAW264.7 [2] = assay: Antiinflammatory activity against LPS-stimulated mouse RAW264.7 cells assessed as inhibition of IL-6 accumulation at 10 uM pretreated for 2 hrs before LPS challenge after 22 hrs by ELISA relative to control; assay type: functional; outline: as §1
RAW264.7 [3] = assay: Cytotoxicity against LPS-stimulated mouse RAW264.7 cells at 10 uM pretreated for 2 hrs before LPS challenge after 22 hrs; assay type: cell-based; details: raw264.7, 22 h
RAW264.7 [4] = assay: Antiinflammatory activity against LPS-stimulated mouse RAW264.7 cells assessed as inhibition of TNFalpha accumulation pretreated for 2 hrs before LPS challenge after 22 hrs by ELISA relative to control; assay type: functional, cell-based
Outline: (§2)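 Macrophages plated overnight at 4.0 × 10⁶/plate at 37 °C, 5% CO₂, and pretreated 2 h with compound at 1, 2.5, 5.0 and 10 (concentration series), then stimulated with LPS for 22 h. Cytokine in culture media quantified by ELISA and normalized to total cellular protein, measured after lysis in Tris–NP40–SDS buffer and protein assay.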

RAW264.7 [5] = assay: Antiinflammatory activity against LPS-stimulated mouse RAW264.7 cells assessed as inhibition of IL-6 accumulation pretreated for 2 hrs before LPS challenge after 22 hrs by ELISA relative to control; assay type: functional, cell-based; outline: as §2

SMILES	Activity (RAW264.7 [1])	Activity (RAW264.7 [2])	further results
O=C1/C(=C/c2cccc(Cl)c2Cl)CC/C1=C\c1cccc(Cl)c1Cl	inactive	inactive	
COc1cc(OC)c(/C=C2\CCC/C(=C\c3c(OC)cc(OC)cc3OC)C2=O)c(OC)c1	Active	60%	
COc1cc(OC)c(/C=C2\CC/C(=C\c3c(OC)cc(OC)cc3OC)C2=O)c(OC)c1	inactive	inactive	
O=C(/C=C/c1c(F)cccc1F)/C=C/c1c(F)cccc1F	Active	60%	Activity (RAW264.7 [3]): Non-toxic; inhibition (RAW264.7 [4]): Dose-dependent effect; inhibition (RAW264.7 [5]): Dose-dependent effect
COc1ccc(/C=C/C(=O)/C=C/c2ccc(OC)cc2OC)c(OC)c1	Active	60%	
O=C1/C(=C/c2ccccc2C(=O)O)CC/C1=C\c1ccccc1C(=O)O	inactive	60%	
Cc1ccc(/C=C2\CC/C(=C\c3ccc(C)cc3C)C2=O)c(C)c1	Active	inactive	
CN(C)CCCOc1ccc(/C=C2\CCC/C(=C\c3ccc(OCCCN(C)C)cc3)C2=O)cc1			inhibition at 10 µM (RAW264.7 [1]): 96.9%; inhibition at 10 µM (RAW264.7 [2]; Mus musculus, RAW264.7): 97.1%; Activity (RAW264.7 [3]): Non-toxic; inhibition (RAW264.7 [4]): Dose-dependent effect; inhibition (RAW264.7 [5]): Dose-dependent effect
COc1cc(OC)c(/C=C/C(=O)/C=C/c2c(OC)cc(OC)cc2OC)c(OC)c1	Active	60%	
O=C1/C(=C/c2cc(F)ccc2F)CC/C1=C\c1cc(F)ccc1F	inactive	inactive	
O=C1/C(=C/c2c(F)cccc2F)CC/C1=C\c1c(F)cccc1F	inactive	inactive	
O=C(/C=C/c1cc(F)ccc1F)/C=C/c1cc(F)ccc1F	inactive	inactive	
O=C(/C=C/c1ccccc1C(=O)O)/C=C/c1ccccc1C(=O)O	inactive	inactive	
O=C1/C(=C/c2cc(F)ccc2F)CCC/C1=C\c1cc(F)ccc1F	inactive	inactive	
O=C1/C(=C/c2ccc(Cl)cc2Cl)CC/C1=C\c1ccc(Cl)cc1Cl	inactive	inactive	
COc1ccc(/C=C2\CCC/C(=C\c3ccc(OC)cc3OC)C2=O)c(OC)c1	inactive	inactive	
Cc1ccc(/C=C/C(=O)/C=C/c2ccc(C)cc2C)c(C)c1	Active	60%	
O=C(/C=C/c1ccc(Cl)cc1Cl)/C=C/c1ccc(Cl)cc1Cl	inactive	inactive	
O=C1/C(=C\c2ccccc2C(=O)O)CCC/C1=C\c1ccccc1C(=O)O	inactive	inactive	
Cc1ccc(/C=C2\CCC/C(=C\c3ccc(C)cc3C)C2=O)c(C)c1	inactive	inactive	
O=C1/C(=C/c2ccc(Cl)cc2Cl)CCC/C1=C\c1ccc(Cl)cc1Cl	inactive	inactive	
O=C1/C(=C/c2cccc(Cl)c2Cl)CCC/C1=C\c1cccc(Cl)c1Cl	inactive	inactive	
O=C1/C(=C/c2c(F)cccc2F)CCC/C1=C\c1c(F)cccc1F	inactive	inactive	
COc1ccc(/C=C2\CC/C(=C\c3ccc(OC)cc3OC)C2=O)c(OC)c1	inactive	60%	
